Test results as given in ChEMBL document CHEMBL1156503, “Long-acting kappa opioid antagonists disrupt receptor signaling and produce noncompetitive effects by activating c-Jun N-terminal kinase” (J Biol Chem, 2007).
The source made the active and inactive calls.

Experiments:
Mus musculus [1] = test: Inhibition of U50488-induced analgesic activity against C57BL/6 mouse assessed as tail withdrawal latency at 10 mg/kg, ip after 2 days; assay type: functional, organism-based; set-up: dose 10 mg/kg
Procedure, shortened: (§1)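 Male C57Bl/6 mice, 20–30 g. Single 10 mg/kg i.p. dose or saline. At set days, U50,488 15 mg/kg i.p. was given and tail-withdrawal latency from 52 ± 1 °C water measured 30 min later, 15 s cut-off. One-way ANOVA with Bonferroni post hoc test.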

Mus musculus [2] = test: Inhibition of U50488-induced analgesic activity against C57BL/6 mouse assessed as tail withdrawal latency at 10 mg/kg, ip; assay type: functional, organism-based; set-up: dose 10 mg/kg; procedure, shortened: as §1
[3] = target: T1, c-Jun N-terminal kinase, JNK (Homo sapiens, UniProt P45983+P53779+P45984); test: Increase of JNK phosphorylation in U50488 treated HEK293 cells expressing GFP tagged kappa opioid receptor; assay type: cell-based
Procedure, shortened: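 KOR-GFP HEK293 cells under G418, serum-starved 18 h, then concentration series for 1 h at 37 °C. Lysate (40 μg protein) immunoblotted for phospho-JNK, p54 and p46 summed, normalised to basal (100%). EC50 from nonlinear regression; n = 3–5 separate cultures.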

[4] = target: T1, c-Jun N-terminal kinase, JNK; test: Increase of JNK phosphorylation in U50488 treated HEK293 cells expressing GFP tagged kappa opioid receptor relative to U50,488; assay type: cell-based
[5] = target: T1, c-Jun N-terminal kinase, JNK; test: Increase of JNK phosphorylation in U50488 treated untransfected HEK293 cells at 100 uM after 15 mins; assay type: cell-based
[6] = target: T1, c-Jun N-terminal kinase, JNK; test: Increase of U50488-induced JNK phosphorylation in untransfected HEK293 cells at 50 uM after 15 mins; assay type: cell-based
Mus musculus [7] = test: Inhibition of U50488-induced analgesic activity against C57BL/6 mouse assessed as tail withdrawal latency at 10 mg/kg, ip upto 21 days; assay type: functional, organism-based; set-up: dose 10 mg/kg; procedure, shortened: as §1
[8] = target: T1, c-Jun N-terminal kinase, JNK; test: Increase of JNK phosphorylation in U50488 treated untransfected HEK293 cells at 10 uM after 1 hr; assay type: cell-based
Procedure, shortened: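 Untransfected HEK293 cells grown without G418, serum-starved 18 h, then ligand 10 μM for 1 h at 37 °C. Phospho-JNK immunoblot quantified as % of basal untreated control, n = 3–7.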

Mus musculus [9] = test: Effect on U50488-induced analgesic activity in C57BL/6 mouse assessed as tail withdrawal latency at 10 mg/kg, ip; assay type: functional, organism-based; set-up: dose 10 mg/kg
Procedure, shortened: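 Male mice, 20–30 g, 8–12 weeks old, got a single ip injection in saline (control: saline). At set times from 24 h to 28 days afterward, they were challenged with U50,488 15 mg/kg ip. Tail-withdrawal latency from 52 ± 1 °C water was read 30 min later, with a 15 s cut-off. Groups were compared with saline by one-way ANOVA and Bonferroni.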

Mus musculus [10] = test: Inhibition of U50488-induced analgesic activity against C57BL/6 mouse assessed as tail withdrawal latency at 10 mg/kg, ip for 14 days; assay type: functional, organism-based; set-up: dose 10 mg/kg; procedure, shortened: as §1
Mus musculus [11] = test: Inhibition of U50488-induced analgesic activity against C57BL/6 mouse assessed as tail withdrawal latency at 10 mg/kg, ip after 28 days; assay type: functional, organism-based; set-up: dose 10 mg/kg; procedure, shortened: as §1
[12] = target: Kappa-type opioid receptor (Mus musculus, UniProt P33534); test: Displacement of [3H]U69,593 from kappa opioid receptor in mouse brain tissue
Mus musculus [13] = test: Increase of JNK phosphorylation in mouse spinal cord at 10 mg/kg, ip after 1 hr; assay type: organism-based; set-up: dose 10 mg/kg
Procedure, shortened: (§2)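 C57Bl/6 mice (wild type; KOR−/− as control) given 10 mg/kg i.p. Spinal cord and striatum dissected 60 min later and Dounce-homogenised in lysis buffer with phosphatase and protease inhibitors. Phospho-JNK immunoblot expressed as % of basal untreated control.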

Mus musculus [14] = test: Increase of JNK phosphorylation in mouse striatum at 10 mg/kg, ip after 1 hr; assay type: organism-based; set-up: dose 10 mg/kg; procedure, shortened: as §2
[15] = target: T1, c-Jun N-terminal kinase, JNK; test: Increase in JNK phosphorylation in pertussis toxin treated HEK293 cells expressing GFP tagged kappa opioid receptor at 10 uM after 1 hr; assay type: cell-based
Procedure, shortened: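 KOR-GFP HEK293 cells serum-starved, pretreated with pertussis toxin 200 ng/ml for 18 h at 37 °C, then ligand 10 μM for 1 h at 37 °C. Phospho-JNK p54/p46 read by infrared immunoblot with β-actin loading control. Expressed as % basal, n = 3–4; Student's t test.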

Mus musculus [16] = test: Reversal of inhibition of U50488-induced analgesic activity against C57BL/6 mouse assessed as tail withdrawal latency at 10 mg/kg, ip after 8 days in presence of SP600125; assay type: functional, organism-based; set-up: dose 10 mg/kg
Procedure, shortened: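 Wild-type mice given SP600125 30 mg/kg i.p. (vehicle 5% […]/20% Cremophor EL/75% saline) 24 h and 30 min before 10 mg/kg i.p. test drug. Day 7–8: U50,488 25 mg/kg i.p. challenge, then tail-flick latency in 52 °C water, 15 s cut-off.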

Sequence of Kappa-type opioid receptor (P33534 whole entry): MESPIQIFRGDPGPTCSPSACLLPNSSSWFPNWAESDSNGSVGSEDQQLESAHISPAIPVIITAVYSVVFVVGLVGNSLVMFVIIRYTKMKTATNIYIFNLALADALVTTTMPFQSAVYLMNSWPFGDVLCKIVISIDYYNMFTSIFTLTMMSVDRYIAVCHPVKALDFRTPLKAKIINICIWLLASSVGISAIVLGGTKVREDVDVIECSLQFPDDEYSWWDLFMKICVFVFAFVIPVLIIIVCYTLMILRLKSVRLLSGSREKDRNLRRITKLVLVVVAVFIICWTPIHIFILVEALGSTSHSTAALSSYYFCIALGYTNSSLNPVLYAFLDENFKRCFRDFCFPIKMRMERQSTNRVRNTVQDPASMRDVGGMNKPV

Q: For `C=CCN1CC[C@]23c4c5ccc(O)c4O[C@H]2C(=O)CC[C@@]3(O)[C@H]1C5`, which Activity (Mus musculus [1]) is on record?
A: The Activity was “inactive”.

Q: What about the Activity (Mus musculus [2]) of the same molecule?
A: Its Activity is “Active”.

Q: Which Activity [3] does the source give for `CO[C@@]12CC[C@@]3(C[C@@H]1[C@](C)(O)C(C)(C)C)[C@H]1Cc4ccc(O)c5c4[C@@]3(CCN1CC1CC1)[C@H]2O5` here?
A: Its Activity is “inactive”.

Q: And the Intrinsic activity [4]?
A: Its Intrinsic activity is “inactive”.

Q: For `COc1ccc(C[C@H]2NC[C@H](O)[C@H]2OC(C)=O)cc1`, which Activity [5] is on record?
A: The Activity was “Active”.

Q: And the Activity [6]?
A: Its Activity is “Active”.

Q: How did the Activity (Mus musculus [7]) turn out when `N=C(N)Nc1ccc2[nH]c3c(c2c1)C[C@@]1(O)[C@H]2Cc4ccc(O)c5c4[C@@]1(CCN2CC1CC1)[C@H]3O5` was run?
A: Its Activity is “Active”.

Q: What about the Activity [8] of the same molecule?
A: Its Activity is “inactive”.

Q: For `Oc1c2ccccc2c2c3c(cccc13)N=N2`, which Activity (Mus musculus [9]) is on record?
A: Its Activity is “inactive”.

Q: What does the source list for `CC(C)C[C@H](NC(=O)[C@H](Cc1ccccc1)NC(=O)CNC(=O)CNC(=O)[C@@H](N)Cc1ccc(O)cc1)C(=O)N[C@@H](CCCNC(=N)N)C(=O)N[C@@H](CCCNC(=N)N)C(=O)N[C@@H](CCC(N)=O)C(=O)N[C@@H](Cc1ccccc1)C(=O)N[C@@H](CCCCN)C(=O)N[C@H](C(=O)N[C@H](C(=O)N[C@H](C(=O)O)[C@@H](C)O)C(C)C)C(C)C` [DYNORPHIN B]?
A: EC50 [3]: 87 nM; Intrinsic activity [4]: 0.61

Q: With `CC(C)[C@@H](CN1CC[C@@](C)(c2cccc(O)c2)[C@@H](C)C1)NC(=O)[C@H]1Cc2ccc(O)cc2CN1` [JDTIC] as the molecule, how does the Activity (Mus musculus [10]) read?
A: The Activity was “Active”.

Q: What about the EC50 [3] of the same molecule?
A: The EC50 was 5 nM.

Q: And the Activity [8]?
A: Its Activity is “inactive”.

Q: What about the Intrinsic activity [4] of the same molecule?
A: The Intrinsic activity was 0.57.

Q: With `Oc1ccc2c3c1O[C@H]1c4[nH]c5c(c4C[C@@]4(O)[C@@H](C2)N(CC2CC2)CC[C@]314)C[C@@]1(O)[C@H]2Cc3ccc(O)c4c3[C@@]1(CCN2CC1CC1)[C@H]5O4` [NORBINALTORPHIMINE] as the molecule, how does the Activity (Mus musculus [7]) read?
A: Its Activity is “Active”.

Q: What about the Activity (Mus musculus [11]) of the same molecule?
A: The Activity was “inactive”.

Q: What about the Kd [12] of the same molecule?
A: The Kd was 1.65 nM.

Q: What about the EC50 [3] of the same molecule?
A: The EC50 was 158 nM.

Q: And the Activity [8]?
A: Its Activity is “inactive”.

Q: And the Activity (Mus musculus [13])?
A: The Activity was “Active”.

Q: What about the Activity (Mus musculus [14]) of the same molecule?
A: The Activity was “Active”.

Q: And the Activity [15]?
A: The Activity was “inactive”.

Q: What about the Intrinsic activity [4] of the same molecule?
A: The Intrinsic activity was 0.84.

Q: What about the Activity (Mus musculus [16]) of the same molecule?
A: The Activity was “Active”.
